Measured values as given in ChEMBL document CHEMBL1148893, “Nodulisporic acids D-F: structure, biological activities, and biogenetic relationships” (J Nat Prod, 2004).

Legend:
Ctenocephalides felis = experiment: Insecticidal activity against Ctenocephalides felis by artificial membrane feeding assay; format: functional
Summary of the method: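 Ex-vivo artificial membrane feeding assay, 20-25 cat fleas per titration level; compounds dissolved or suspended in bovine blood fed to fleas. LD90 taken as the concentration killing >90% of fleas.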

[1] = Displacement of [35S]nodulisporic amide from Glutamate gated chloride channel alpha subunit/GABA gated chloride channel subunit Rdl in Drosophila melanogaster head membrane
Summary of the method: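 Competition binding against [35S]nodulisporic amide (10 pM ligand) on Drosophila melanogaster head membranes. Compounds prepared as 20 mM DMSO stocks, tested from 10 µM down to 10 pM (0.1 pM for potent ones) in 0.5 log steps, in triplicate. Each compound assayed at least twice; IC50 reported as geometric mean. Where label recovery increased, the highest concentration without "precipitation" is reported instead.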

SMILES | LD90 (Ctenocephalides felis) | IC50 [1]
C=C(C)[C@H]1C(=O)c2c3c(cc4c5c(n1c24)[C@@]1(C)[C@@H](CC[C@@H]2[C@]1(C)CC[C@]1(O)O[C@H]([C@H](O)[C@H](C)C(=O)O)C[C@@]21C)C5)C1=CC(C)(C)OC(C)(C)[C@H]1[C@@H]3O [NODULISPORIC ACID A12] | 14 µM | 70 nM
C=C(C)[C@H]1Cc2c3c(cc4c5c(n1c24)[C@@]1(C)[C@@H](CC[C@@H]2[C@]1(C)CC[C@]1(O)O[C@H]([C@H](O)[C@H](C)C(=O)O)C[C@@]21C)C5)C1=CC(C)(C)OC(C)(C)[C@H]1[C@@H]3O [NODULISPORIC ACID B2] | >142.9 µM | 101 nM
C=C(C)[C@H]1Cc2c3c(cc4c5c(n1c24)[C@@]1(C)[C@@H](CC[C@H]2[C@](C)(/C=C/C=C(\C)C(=O)O)[C@@H](O)CC[C@@]21C)C5)C1=CC(C)(C)OC(C)(C)[C@H]1[C@@H]3O [NODULISPORIC ACIDS B] | 150 µM | 17.4 nM
CC(C)=CCc1c2c(cc3c4c([nH]c13)[C@@]1(C)[C@@H](CC[C@H]3[C@](C)(/C=C/C=C(\C)C(=O)O)[C@@H](O)CC[C@@]31C)C4)C1=CC(C)(C)OC(C)(C)[C@H]1[C@@H]2O [NODULISPORIC ACID C] | 15 µM | 5.2 nM
C/C(=C\[C@@H]1C[C@@]2(C)[C@@H]3CC[C@H]4Cc5c([nH]c6cc7c(cc56)C5=CC(C)(C)OC(C)(C)[C@H]5C7)[C@]4(C)[C@@]3(C)CC[C@]2(O)O1)C(=O)O [NODULISPORIC ACID D1] |  | > 10000 nM
CC(C)=CCc1c2c(cc3c4c([nH]c13)[C@@]1(C)[C@@H](CC[C@H]3[C@](C)(CC/C=C(\C)C(=O)O)[C@@H](O)CC[C@@]31C)C4)C1=CC(C)(C)OC(C)(C)C1=C2 | 15.3 µM | > 100 nM
C=C(C)[C@H]1Cc2c3c(cc4c5c(n1c24)[C@@]1(C)[C@@H](CC[C@H]2[C@](C)(/C=C/C=C(\C)C(=O)OC)[C@@H](O)CC[C@@]21C)C5)C1=CC(C)(C)OC(C)(C)[C@H]1[C@@H]3O | 147.1 µM | 2.6 nM
C=C(C)[C@H]1C(=O)c2c3c(cc4c5c(n1c24)[C@@]1(C)[C@@H](CC[C@H]2[C@](C)(/C=C/C=C(\C)C(=O)OC)[C@@H](O)CC[C@@]21C)C5)C1=CC(C)(C)OC(C)(C)[C@H]1[C@@H]3O | 14.4 µM | 0.43 nM
CC(C)=CCc1cc2[nH]c3c(c2cc1CC=C(C)C)C[C@@H]1CC[C@H]2[C@](C)(CC/C=C(\C)C(=O)O)[C@@H](O)CC[C@]2(C)[C@@]31C |  | 2140 nM
CC(C)=CCc1c2c(cc3c4c([nH]c13)[C@@]1(C)[C@@H](CC[C@@H]3[C@]1(C)CC[C@]1(O)O[C@H](/C=C(\C)C(=O)O)C[C@@]31C)C4)C1=CC(C)(C)OC(C)(C)[C@H]1[C@@H]2O [NODULISPORIC ACID C1] | >146.2 µM | 52.3 nM
COC(=O)[C@@H](C)[C@@H](O)[C@@H]1C[C@@]2(C)[C@@H]3CC[C@H]4Cc5c([nH]c6cc7c(cc56)C5=CC(C)(C)OC(C)(C)[C@H]5C7)[C@]4(C)[C@@]3(C)CC[C@]2(O)O1 [NODULISPORIC ACID D2 METHYL ESTER] |  | > 10000 nM
C=C(C)[C@H]1C(=O)c2c3c(cc4c5c(n1c24)[C@@]1(C)[C@@H](CC[C@@H]2[C@]1(C)CC[C@]1(O)O[C@H](/C=C(\C)C(=O)O)C[C@@]21C)C5)C1=CC(C)(C)OC(C)(C)[C@H]1[C@@H]3O [NODULISPORIC ACID A1] | 7.3 µM | 10.5 nM
C=C(C)[C@H]1C(=O)c2c3c(cc4c5c(n1c24)[C@@]1(C)C(CC[C@H]2[C@](C)(/C=C/C=C(\C)C(=O)O)[C@@H](O)CC[C@@]21C)C5)C1=CC(C)(C)OC(C)(C)C1[C@@H]3O (stereo not given in full) [NOD ACID A] | 1.5 µM | 0.27 nM
C/C(=C\CC[C@]1(C)[C@@H](O)CC[C@@]2(C)[C@H]1CC[C@H]1Cc3c([nH]c4ccccc34)[C@@]12C)C(=O)O [NODULISPORIC ACID F] | 45.9 µM | > 10000 nM
C/C(=C\C=C\[C@]1(C)C(=O)CC[C@@]2(C)[C@H]1CC[C@H]1Cc3c([nH]c4cc5c(cc34)C3=CC(C)(C)OC(C)(C)[C@H]3C5)[C@@]12C)C(=O)O [NODULISPORIC ACID D3] |  | > 1000 nM
COC(=O)/C(C)=C/CC[C@]1(C)[C@@H](O)CC[C@@]2(C)[C@H]1CC[C@H]1Cc3c([nH]c4cc(CC=C(C)C)c(CC=C(C)C)cc34)[C@@]12C |  | > 100 nM
C[C@H](C(=O)O)[C@@H](O)[C@@H]1C[C@@]2(C)[C@@H]3CC[C@H]4Cc5c([nH]c6cc7c(cc56)C5=CC(C)(C)OC(C)(C)[C@H]5C7)[C@]4(C)[C@@]3(C)CC[C@]2(O)O1 [NODULISPORIC ACID D2] |  | 22.1 nM
C=C(C)[C@H]1C(=O)c2c3c(cc4c5c(n1c24)[C@@]1(C)[C@@H](CC[C@H]2[C@](C)(CC/C=C(\C)C(=O)O)[C@@H](O)CC[C@@]21C)C5)C1=CC(C)(C)OC(C)(C)C1=C3 | >15.1 µM | 23 nM
CC(C)=CCc1c2c(cc3c4c([nH]c13)[C@@]1(C)[C@@H](CC[C@@H]3[C@]1(C)CC[C@]1(O)O[C@H]([C@H](O)[C@H](C)C(=O)O)C[C@@]31C)C4)C1=CC(C)(C)OC(C)(C)[C@H]1[C@@H]2O [NODULISPORIC ACID C2] | >142.5 µM | 71.5 nM
COC(=O)/C(C)=C/[C@@H]1C[C@@]2(C)[C@@H]3CC[C@H]4Cc5c([nH]c6cc7c(cc56)C5=CC(C)(C)OC(C)(C)[C@H]5C7)[C@]4(C)[C@@]3(C)CC[C@]2(O)O1 [NODULISPORIC ACID D1 METHYL ESTER] |  | > 100 nM
C=C(C)[C@H]1C(=O)c2c3c(cc4c5c(n1c24)[C@@]1(C)[C@@H](CC[C@H]2[C@](C)(CC/C=C(\C)C(=O)O)[C@@H](O)CC[C@@]21C)C5)C1=CC(C)(C)OC(C)(C)[C@H]1[C@@H]3O [NODULISPORIC ACID A4] | 14.7 µM | 2.4 nM
COC(=O)/C(C)=C/C=C/[C@]1(C)[C@@H](O)CC[C@@]2(C)[C@H]1CC[C@H]1Cc3c([nH]c4cc5c(cc34)C3=CC(C)(C)OC(C)(C)[C@H]3C5)[C@@]12C [NODULISPORIC ACID D METHYL ESTER] |  | > 100 nM
C=C(C)[C@H]1Cc2c3c(cc4c5c(n1c24)[C@@]1(C)[C@@H](CC[C@@H]2[C@]1(C)CC[C@]1(O)O[C@H](/C=C(\C)C(=O)O)C[C@@]21C)C5)C1=CC(C)(C)OC(C)(C)[C@H]1[C@@H]3O [NODULISPORIC ACID B1] | >147.7 µM | 121 nM
C/C(=C\C=C\[C@]1(C)[C@@H](O)CC[C@@]2(C)[C@H]1CC[C@H]1Cc3c([nH]c4cc5c(cc34)C3=CC(C)(C)OC(C)(C)[C@H]3C5)[C@@]12C)C(=O)O [NODULISPORIC ACID] | 92.6 µM | > 1000 nM
